Measured values from different studies.
Grm8: Metabotropic glutamate receptor 8 (Grm8, Rattus norvegicus, UniProt P70579)
Melanocortin receptor 3: Melanocortin receptor 3 (Mus musculus, UniProt P33033)
CHRM1: Muscarinic acetylcholine receptor M1 (CHRM1, Homo sapiens, UniProt P11229)
TLR7: Toll-like receptor 7 (TLR7, Homo sapiens, UniProt Q9NYK1)

Compound	target	test	conditions	EC50 [µM]
CC(=O)c1cc([N+](=O)[O-])c(Sc2cccc(Cl)c2Cl)s1	Collagenase 3 (MMP13, Homo sapiens, UniProt P45452)	enzyme activity, inhibitor	–	> 50
COC(=O)c1ccc(-n2c(C)cc(C(=O)CSc3ccc(NC(C)=O)cc3)c2C)cc1	Grm8	calcium signal, positive allosteric modulator	–	0.851
CCCC[C@H](NC(=O)[C@@H](NC(=O)[C@@H](N)Cc1ccc(O)cc1)C(C)C)C(=O)NCC(=O)N[C@@H](Cc1c[nH]cn1)C(=O)N[C@@H](Cc1ccccc1)C(=O)N[C@@H](CCCNC(=N)N)C(=O)N[C@H](Cc1c[nH]c2ccccc12)C(=O)N[C@@H](CC(=O)O)C(=O)N[C@@H](CCCNC(=N)N)C(=O)N[C@@H](Cc1ccccc1)C(=O)NCC(=O)O	Melanocortin receptor 3	reporter gene, agonist	–	0.04
CCNC(=O)C1OC(n2cnc3c(N)nc(NN=CC4CCC=CO4)nc32)C(O)C1O (centres unmarked)	Adenosine receptor A2b (ADORA2B, Homo sapiens, UniProt P29275)	GTPγS binding, agonist	cell membranes	31
N[C@@H](CCC(=O)O)C(=O)O	Grm8	ion flux, agonist	–	6.3
CCn1c(-c2nc3ccc(C(=O)N4CCCC(N)C4)cc3n2C)cc2ccccc21 (centres unmarked)	CHRM1	calcium signal, agonist	–	15.8
C[C@]12CCC3=C4CCC(=O)C=C4CC[C@H]3[C@@H]1CC[C@@]2(O)CC#N	Progesterone receptor (PGR, Homo sapiens, UniProt P06401)	reporter gene, agonist	–	0.0036
CSCC[C@H](NC(=O)[C@@H](NC(=O)[C@@H](N)Cc1ccc(O)cc1)C(C)C)C(=O)NCC(=O)N[C@@H](Cc1c[nH]cn1)C(=O)N[C@@H](Cc1ccccc1)C(=O)N[C@@H](CCCNC(=N)N)C(=O)N[C@@H](Cc1c[nH]c2ccccc12)C(=O)O	Melanocortin receptor 3	reporter gene, agonist	–	2.8
CCCCOc1nc(N)c2[nH]c(=O)n(CCN3CCNCC3)c2n1	TLR7	reporter gene, agonist	–	10
CSCC[C@H](N)C(=O)NCC(=O)N[C@@H](Cc1c[nH]cn1)C(=O)N[C@@H](Cc1ccccc1)C(=O)N[C@@H](CCCNC(=N)N)C(=O)N[C@@H](Cc1c[nH]c2ccccc12)C(=O)O	Melanocortin receptor 3	reporter gene, agonist	–	22.4
CCn1c(-c2nc3cc(C(=O)N4CCC[C@@H](N)C4)cc(OC)c3n2C)cc2cccnc21	CHRM1	calcium signal, agonist	–	7.94
CC[C@@H]1SC2(CCN(C)CC2)NC1=O	Muscarinic acetylcholine receptor M4 (Rattus norvegicus, UniProt P08485)	calcium signal, agonist	–	> 50
CCCCOc1nc(N)c2[nH]c(=O)n(C3CNC3)c2n1	TLR7	reporter gene, agonist	–	286
CCCC[C@H](NC(=O)[C@@H](NC(=O)[C@@H](N)Cc1ccc(O)cc1)C(C)C)C(=O)NCC(=O)N[C@@H](Cc1c[nH]cn1)C(=O)N[C@@H](Cc1ccccc1)C(=O)N[C@@H](CCCN=C(N)N)C(=O)N[C@@H](Cc1c[nH]c2ccccc12)C(=O)N[C@@H](CC(=O)O)C(=O)N[C@@H](CCCN=C(N)N)C(=O)N[C@@H](Cc1ccccc1)C(=O)NCC(=O)O	Melanocortin receptor 3	reporter gene, agonist	–	0.068
